Assay: Toxicity liver stage against HepG2, at 10uM
Assay type: cell-based
Set-up: test concentration 10 uM, cell line HepG2-A16-CD81EGFP
Conditions: human, HepG2-A16-CD81EGFP cells; read-out: INHIBITION
Summary of the method: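 Uninfected HepG2-A16-CD81EGFP cells, 3 × 10^3 per well, 1536-well, plated on prespotted compound at 10 μM final, parasite-free screening media added to match infected plates; puromycin 10 μM positive, DMSO 0.5% negative; run in parallel with 48 h PbLuc assay at 37 °C, 5% CO2; viability by CellTiter-Glo luminescence, normalized to controls.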

SMILES	cytotoxicity at 10 µM
COCCc1noc(CN2CCCC2c2c(C)nn(C)c2OC)n1 (stereo unspecified)	-2.36%
CN1C[C@H]2CC[C@@H](CC1=O)N2C(=O)c1cc2ccccc2[nH]c1=O	-7.66%
Cc1ccccc1CC(=O)N1C[C@@H](O)[C@H](N2CCN(C)CC2)C1	-4.29%
CNC(=O)c1cccc(C2CNCCN2C(=O)c2cccc(F)c2)c1 (stereo unspecified)	-7.9%
CCn1ncnc1C(C)Nc1cc(C2CCNCC2)nc(C)n1 (stereo unspecified)	-6.77%
N[C@H]1CN(C(=O)CCC(F)(F)F)C[C@@H]1c1ccccc1	6.95%
Cc1nc(C2CN(C)CCO2)cc(N2CCC(C(N)=O)CC2)n1 (stereo unspecified)	-22.8%
CS(=O)(=O)N1CCC(CNc2cc(Cl)ccc2C#N)CC1	14.9%
Cc1noc(C)c1CN1CCc2ncnc(-c3ccccc3)c2CC1	-89.9%
Cc1nn(C)cc1C(=O)NC(CC(C)C)C(=O)Nc1cc[nH]n1 (stereo unspecified)	-2.33%
O=C(N1CCOCC1)[C@@]12CCO[C@@H]1CCN(C1CCCC1)C2	7.83%
Cc1nc(C2CCCN2CCc2ccccn2)no1 (stereo unspecified)	7.28%
COCCN1C[C@@H]2[C@@H](OC)CCN(Cc3cccc(C)n3)[C@@H]2C1	-9.41%
CCc1nc(CCn2cc(-c3nccn3C)nn2)no1	-55.3%
Cc1nn(C)c2cnn(Cc3ccc(C(=O)NC4CC4)cc3)c12	6.42%
Cc1ccccc1OC1(C(=O)O)CCN(C(=O)CCc2ccco2)CC1	1.5%
CN(c1c(F)cccc1F)S(=O)(=O)c1cc2c(c(C(=O)O)c1)OCCO2	-7.57%
COCc1cc(NCCc2ccc(OC)cc2)n2nccc2n1	0.266%
CS(=O)(=O)N1CC2(CCN(C(=O)c3csnn3)CC2)c2ccccc21	7.88%
Cc1ncc(-c2ccncc2)c(C2CCCN(C(=O)c3ccno3)C2)n1 (stereo unspecified)	11.9%
Cc1cc(C)c(CCNC(=O)NCCCC(N)=O)c(C)c1	-1.24%

SMILES	cytotoxicity at 10 µM
O=c1ccc2c(n1CCN1CCCC1)CCN(c1ncccn1)CC2	8.33%
COc1ccccc1OC1CN(C(=O)C(c2ccc(F)cc2)N(C)C)C1 (stereo unspecified)	1.42%
CCOC(=O)N1CCCC2(CCCNC2)C1 (stereo unspecified)	2.11%
CC(C)c1nnc2n1CCN(C(=O)CN(C)Cc1ccccc1)C2	-5.17%
Cc1nnc2n1CCN(C(=O)c1cc(Br)c[nH]1)C2	-10.7%
CNc1nccnc1C1CN(Cc2ccc(OCC(=O)O)cc2)CCO1 (stereo unspecified)	-5.73%
c1ncn(CC2CN(Cc3nc(-c4ccsc4)no3)CCO2)n1 (stereo unspecified)	-4.72%
CCN(CC)C(=O)CCc1c(C)nc2cc(O)nn2c1C	0.33%
CCOc1ncccc1NC(=O)N1CCCN(C(=O)OC)CC1	-9.86%
Cc1nccn1CC1CCCN1S(=O)(=O)Cc1ccc(F)cc1 (stereo unspecified)	-7.69%
c1ccc(Cn2cc(CNCC3CNc4ccnn4C3)cn2)cc1 (stereo unspecified)	-11.6%
O=C(O)[C@@H]1CN(CC(=O)N2CCCCC2)C[C@H]1c1ccc(F)cc1	-3.95%
Cc1ccc(C(=O)NCCCN(C)S(C)(=O)=O)cc1-n1cccc1	-8.71%
COc1ccc(Br)cc1CCC(=O)N1CCCC1	-4.2%
COc1ccc(OCCNCCn2cccn2)cc1	2.05%
CC(C)(O)c1cc(CC2(NCc3ccco3)COC2)no1	-1.7%
CCS(=O)(=O)N1CC(=O)N(CCOc2ccccc2)CC(O)C1 (stereo unspecified)	-0.739%
Cc1cc(C)n(-c2ccc(N3CCC4(CC3)OCC(C)O4)nc2)n1 (stereo unspecified)	-1.39%
CC(C)N1C(=O)CC(N2CCN(c3ccc(F)cc3)CC2)C1=O (stereo unspecified)	8.44%
O=C(O)c1cccnc1CN(Cc1ccsc1)C1CC1	3.7%
CN(C)c1ccc(C(=O)N2CCN(Cc3cscn3)CC2)cn1	-4.57%

SMILES	cytotoxicity at 10 µM
Nc1nnc(SCC(=O)c2cc3c(cc2Cl)NC(=O)C3)s1	-0.139%
CCCS(=O)(=O)N1C[C@@H]2C[C@H](C(=O)Nc3cccnc3)[C@H](C1)O2	-78.8%
Cn1cc(CC(=O)N2CCCC(c3ccn[nH]3)C2)cn1 (stereo unspecified)	-4.89%
Cc1nn(CC(=O)N2CCC(Nc3cccnn3)CC2)c(C)c1Cl	-12%
Cc1ccc(CN2CCc3ncnc(-c4ccoc4)c3CC2)o1	0.968%
CN1C(=O)C2(NC(=O)c3ccccc3O2)c2ccccc21 (stereo unspecified)	-7.65%
CN1CCC(NC(=O)CCCc2cc(Cl)sc2Cl)C1=O (stereo unspecified)	-2.46%
Cc1nonc1NC(=O)CCn1cc(Br)ccc1=O	0.297%
Cc1nc(N(C)C)nc2c1COCC21CCN(C(=O)C2CC2)C1 (stereo unspecified)	4.27%
O=C(NCCc1nc2ccccc2s1)c1coc(CN2CCOCC2)c1	-5.69%
Cn1cc(S(=O)(=O)NCC2CCN(C(=O)Oc3ccccc3)CC2)cn1	-8.36%
Cc1nc(CN2C[C@@H]3CN(C(=O)c4cnccn4)C[C@@H]3C2)cs1	-8.97%
CC(C)Nc1nc(N2CCCC2)nc2c1CN(S(C)(=O)=O)CC2	2.69%
Cc1cccc(OCCSCCn2nc3ccccn3c2=O)c1	6.47%
COCc1ccccc1C(=O)N1CCCC(c2cc(C)[nH]n2)C1 (stereo unspecified)	-23.2%
O=C(NC1CCCC1)c1cc2c(s1)CCN2C(=O)c1ccccc1	6.55%
CNC(=O)N1CCC2(CC1)CNc1ccc(F)cc12	10.1%
CC(C)N1CCC(CC(=O)NCC2OCCc3ccccc32)CC1 (stereo unspecified)	-4.65%
CC(C)C1CCCN1C(=O)Nc1ccc(=O)n(C)c1 (stereo unspecified)	0.581%
Cc1ccc(O[C@@H]2C[C@H]3CN(C(=O)c4cccnc4)CCN3C2)cc1	1.06%
CCc1ccccc1CN1CC[C@@H](NC(=O)c2cccnc2)[C@H](O)C1	-9.67%

SMILES	cytotoxicity at 10 µM
COc1ccc(CC(=O)N2CCCCC2Cn2cc(C)cn2)cc1F (stereo unspecified)	-14.1%
Cc1ccc(CNC(=O)NC2CCN(CC(F)F)CC2)cc1	-6.25%
CC(C)CC(=O)N1Cc2ccccc2CC1C(=O)Nc1nncs1 (stereo unspecified)	-154%
Cc1nonc1CC(=O)N1CCC2(CCCN(C3CCOCC3)C2=O)C1 (stereo unspecified)	-95.3%
CS(=O)(=O)c1ccccc1-n1cc(NC(=O)CC2C=CCC2)cn1 (stereo unspecified)	1.78%
CN(C)CCNCCC(c1ccccc1)C1CCOC(C)(C)C1 (stereo unspecified)	-5.67%
COc1ccccc1CN1C(=O)O[C@@H]2CN(S(=O)(=O)N(C)C)C[C@@H]21	2.54%
CC(=O)N(C)Cc1nn(C)c2c1CN(Cc1ccsc1)C2	-134%
Cn1cc(CN2CCc3onc(COCC4CC4)c3C2)cn1	6.35%
O=C(O)c1c(-c2ccncc2)ncc2c1CCN(Cc1ccco1)C2	-3.6%
Cc1ccc2c(c1)SCC(=O)N2CC(=O)N1CCCC1c1nccs1 (stereo unspecified)	12.4%
CS(=O)(=O)N1CC(c2n[nH]c3ncccc23)C1	-23.4%
Cc1cc(Cl)ccc1NCC(=O)Nc1cc(C(C)(C)C)no1	0.521%
Cn1cc(C2=CCN(CCC(=O)NCc3ccc(Cl)cc3)CC2)cn1	-1.77%
Cc1noc(CCNC(=O)c2ccc(N(C)C)c(F)c2)n1	6.05%
Cc1occc1C(=O)N1CCC2(CCCN(CC3CCC3)C2=O)C1 (stereo unspecified)	-5.47%
Cc1cc(O)c(OCC(=O)Nc2nc3c(s2)CCCC3)cn1	12.8%
Cc1ccc(C(=O)N2CCO[C@H]3[C@H](OCc4ccccn4)CC[C@@H]32)o1	-148%
